Measured values published in publication PMC3306222 (Biopolymers, 2011).
Where a SMILES comes first, the peptide text is derived from it. Bridges are numbered along the chain shown (N, C = ends). [ ]: non-standard residue; d: D form. S5 = C=CCCC[C@](C)(N)C(=O)O

Tests used:
[1] = assay type: physicochemical; conditions: fit of NMR chemical shift changes with concentration, D2O, 298 K, pH 7.0
[2] = Dynamic light scattering of free peptides; assay type: physicochemical; conditions: DLS, lower peptide concentration (100 µM)
Method in brief: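 Free stapled peptide stocks, quantified by absorbance at 280 nm, were diluted into D₂O or H₂O to 100 µM or 1 mM and centrifuged at 6,000–8,000 g before loading. Light scattering was recorded as one hundred 5-s scans per sample at ambient temperature and corrected for solvent signal. Normalized intensity was plotted against radius, and the hydrodynamic radius and polydispersity index of major peaks were reported.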

[3] = molecular target: CA-CTD dimerization helix peptide CTD dimerization helix (Human immunodeficiency virus 1) (UniProt O93182); conditions: cited from earlier work

Molecule	Kd of self-association, isodesmic model of indefinite association [1] [mM]	effective radius of gyration of monomer [2] [nm]	Kd [3] [µM]
CC[C@H](C)[C@H](N)C(=O)N[C@H](C(=O)N[C@@H](Cc1ccccc1)C(=O)N[C@@]1(C)CCC/C=C\CCC[C@@](C)(C(=O)N[C@@H](Cc2ccc(O)cc2)C(=O)N[C@@H](Cc2ccc(O)cc2)C(=O)NCC(=O)N[C@@H](CCCCN)C(=O)N[C@@H](CCCCN)C(=O)N[C@@H](CCCCN)C(N)=O)NC(=O)[C@H](CC(C)C)NC(=O)[C@H](CC(C)C)NC(=O)[C@H](CC(=O)O)NC1=O)[C@@H](C)O [NYAD-13] (H-ITF[S5]DLL[S5]YYGKKK-NH2; staple (Z) 4-8; N-terminus and C-terminus assumed)	2.5 ± 1.4	1	–
CA-CTD dimerization helix peptide CTD dimerization helix (from UniProt O93182)	–	–	17
